Measurements as given in ChEMBL document CHEMBL1149778, “Synthesis of some novel 2,4-disubstituted thiazoles as possible antimicrobial agents” (2008).
Converted amounts (≈) assume the structure as drawn.

Assays:
Pseudomonas aeruginosa [1] = assay: Antibacterial activity against Pseudomonas aeruginosa ATTC 27853 assessed as zone of inhibition after 16 to 18 hrs by serial plate dilution method; assay type: functional, ATCC27853
Method in brief: (§1)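 Agar well diffusion: 20 ml agar per dish seeded with bacterial suspension, excess decanted, dishes held 1 h at 37 °C. Wells punched, compounds in DMSO added at their MIC levels, DMSO wells as control. Zone of inhibition measured.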

Escherichia coli [2] = assay: Antibacterial activity against Escherichia coli ATTC 25922 after 16 to 18 hrs by serial plate dilution method; assay type: functional; conditions: ATCC25922
Method in brief: (§2)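 MIC by broth serial dilution: compound serially diluted in Mueller-Hinton broth, tubes adjusted to […] with phosphate buffer. Standardized bacterial suspension inoculated, incubated 16-18 h at 37 °C. MIC read as the lowest concentration with no visible growth.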

Escherichia coli [3] = assay: Antibacterial activity against Escherichia coli ATTC 25922 assessed as zone of inhibition after 16 to 18 hrs by serial plate dilution method; assay type: functional, ATCC25922; method in brief: as §1
Staphylococcus aureus [4] = assay: Antibacterial activity against Staphylococcus aureus ATTC 25923 after 16 to 18 hrs by serial plate dilution method; assay type: functional; method in brief: as §2
Staphylococcus aureus [5] = assay: Antibacterial activity against Staphylococcus aureus ATTC 25923 assessed as zone of inhibition after 16 to 18 hrs by serial plate dilution method; assay type: functional; method in brief: as §1
Pseudomonas aeruginosa [6] = assay: Antibacterial activity against Pseudomonas aeruginosa ATTC 27853 after 16 to 18 hrs by serial plate dilution method; assay type: functional; conditions: ATCC27853; method in brief: as §2
Bacillus subtilis [7] = assay: Antibacterial activity against Bacillus subtilis after 16 to 18 hrs by serial plate dilution method; assay type: functional; method in brief: as §2
Bacillus subtilis [8] = assay: Antibacterial activity against Bacillus subtilis assessed as zone of inhibition after 16 to 18 hrs by serial plate dilution method; assay type: functional; method in brief: as §1
Aspergillus flavus [9] = assay: Antifungal activity against Aspergillus flavus NCIM No.524 by serial plate dilution method; assay type: functional
Aspergillus flavus [10] = assay: Antifungal activity against Aspergillus flavus NCIM No.524 assessed as zone of inhibition by serial plate dilution method; assay type: functional
Method in brief: (§3)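 Sabouraud agar (peptone, D-glucose, agar; pH 5.7), 20 ml per dish, lawned with a saline spore suspension from a loopful of fungus. Excess decanted, plates dried 1 h at 37 °C. Wells punched and compounds in DMSO added, DMSO as control. Triplicate plates, 37 °C for 3-4 days; inhibition-zone diameter measured.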

[11] = tested on: Trichophyton mentagrophytes; assay: Antifungal activity against Trichophyton mentagrophytes by serial plate dilution method; assay type: functional
[12] = tested on: Trichophyton mentagrophytes; assay: Antifungal activity against Trichophyton mentagrophytes assessed as zone of inhibition by serial plate dilution method; assay type: functional; method in brief: as §3
Aspergillus fumigatus [13] = assay: Antifungal activity against Aspergillus fumigatus NCIM No.902 by serial plate dilution method; assay type: functional
Aspergillus fumigatus [14] = assay: Antifungal activity against Aspergillus fumigatus NCIM No.902 assessed as zone of inhibition by serial plate dilution method; assay type: functional; method in brief: as §3
Talaromyces marneffei [15] = assay: Antifungal activity against Penicillium marneffei by serial plate dilution method; assay type: functional
Talaromyces marneffei [16] = assay: Antifungal activity against Penicillium marneffei assessed as zone of inhibition by serial plate dilution method; assay type: functional; method in brief: as §3

Row | MIC (Escherichia coli [2]) [µg/mL] | MIC (Staphylococcus aureus [4]) [µg/mL] | MIC (Pseudomonas aeruginosa [6]) [µg/mL] | MIC (Bacillus subtilis [7]) [µg/mL] | MIC (Aspergillus flavus [9]) [µg/mL] | MIC [11] [µg/mL] | MIC (Aspergillus fumigatus [13]) [µg/mL] | MIC (Talaromyces marneffei [15]) [µg/mL] | SMILES | inhibition zone (IZ) (Pseudomonas aeruginosa [1]) [mm] | inhibition zone (IZ) (Escherichia coli [3]) [mm] | inhibition zone (IZ) (Staphylococcus aureus [5]) [mm] | inhibition zone (IZ) (Bacillus subtilis [8]) [mm] | inhibition zone (IZ) (Aspergillus flavus [10]) [mm] | inhibition zone (IZ) [12] [mm] | inhibition zone (IZ) (Aspergillus fumigatus [14]) [mm] | inhibition zone (IZ) (Talaromyces marneffei [16]) [mm]
1 | 6.25 (≈ 16.2 µM) | 6.25 (≈ 16.2 µM) | 6.25 (≈ 16.2 µM) | 6.25 (≈ 16.2 µM) | 12.5 (≈ 32.3 µM) | 12.5 (≈ 32.3 µM) | 12.5 (≈ 32.3 µM) | 25 (≈ 64.6 µM) | CSc1ccc(-c2csc(-c3cc(Cl)cc(Cl)c3Cl)n2)cc1 | 16 | 16 | 16 | 16 | 11 | 11 | 11 | <10
2 | 25 (≈ 60 µM) | 12.5 (≈ 30 µM) | 12.5 (≈ 30 µM) | 12.5 (≈ 30 µM) | 6.25 (≈ 15 µM) | 6.25 (≈ 15 µM) | 6.25 (≈ 15 µM) | 6.25 (≈ 15 µM) | Clc1cc(Cl)c(Cl)c(-c2nc(-c3ccc(-c4ccccc4)cc3)cs2)c1 | 11 | <10 | 11 | 11 | 16 | 16 | 16 | 16
3 | 12.5 (≈ 32.6 µM) | 25 (≈ 65.2 µM) | 12.5 (≈ 32.6 µM) | 12.5 (≈ 32.6 µM) | 6.25 (≈ 16.3 µM) | 6.25 (≈ 16.3 µM) | 6.25 (≈ 16.3 µM) | 6.25 (≈ 16.3 µM) | Clc1cc(Cl)c(Cl)c(/C=N/Nc2nc(-c3cccnc3)cs2)c1 | 11 | 11 | <10 | 10 | 16 | 16 | 16 | 16
4 | 6.25 (≈ 16.9 µM) | 12.5 (≈ 33.7 µM) | 12.5 (≈ 33.7 µM) | 12.5 (≈ 33.7 µM) | 25 (≈ 67.4 µM) | 25 (≈ 67.4 µM) | 25 (≈ 67.4 µM) | 25 (≈ 67.4 µM) | COc1ccc(-c2csc(-c3cc(Cl)cc(Cl)c3Cl)n2)cc1 | 11 | 16 | 11 | 11 | <10 | <10 | <10 | <10
5 | 25 (≈ 69.1 µM) | 6.25 (≈ 17.3 µM) | 12.5 (≈ 34.6 µM) | 6.25 (≈ 17.3 µM) | 25 (≈ 69.1 µM) | 25 (≈ 69.1 µM) | 25 (≈ 69.1 µM) | 25 (≈ 69.1 µM) | Clc1cc(Cl)c(Cl)c(-c2nc(CN3CCCCC3)cs2)c1 | 11 | <10 | 16 | 16 | <10 | <10 | <10 | <10
6 | 6.25 (≈ 14.6 µM) | 6.25 (≈ 14.6 µM) | 6.25 (≈ 14.6 µM) | 6.25 (≈ 14.6 µM) | 25 (≈ 58.3 µM) | 6.25 (≈ 14.6 µM) | 6.25 (≈ 14.6 µM) | 25 (≈ 58.3 µM) | CSc1ccc(-c2csc(N/N=C/c3cc(Cl)cc(Cl)c3Cl)n2)cc1 | 16 | 16 | 16 | 16 | <10 | 16 | 16 | <10
7 | – | – | – | – | 6.25 | 6.25 | 6.25 | 6.25 | Cc1cc(C2CCCCC2)n(O)c(=O)c1.NCCO [CICLOPIROX OLAMINE] | – | – | – | – | 16 | 16 | 16 | 16
8 | – | – | – | 1.56 (≈ 4.71 µM) | – | – | – | – | O=C(O)c1cn(C2CC2)c2cc(N3CCNCC3)c(F)cc2c1=O [CIPROFLOXACIN] | 16 | 16 | 16 | 21 | – | – | – | –
